# Assay results as given in PMC3714013 (Chemistry & biology, 2013).
# Where two headings read alike, the source gives them in different places. Positions of bridges follow the written chain, without caps; N, C: chain ends. No end group written: not given here.
# B1: RFF→AFF mutation in Asip: Asip mutant with RFF motif changed to AFF, literature value (protein)
# chain: HLALEETLGDDRSLRSNSSMNSLDFSSVSIVALNKKSKKISRKEAEKRKRSSKKKASMKKVARPPPPSPCVATRDSCKPPAPACCDPCASCQCAFFGSACTCRVLNPNC
# Key:
# Adult male Wistar rats = assay: AgRP-induced weight gain in free-feeding rats, ICV injection; type: in vivo, rat
# How it was run: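 Adult male Wistar rats, housed individually on a 12-12h light:dark cycle with chow. Third-ventricle cannula implanted under isoflurane, recovery ≥7 days, placement verified by a plasma glucose rise after ICV 5-thio-D-glucose. ICV pre-treatment with vehicle or test peptide, then 1 h later AgRP (0.01 nmol) or vehicle; n=8–10/group. Body weight gain followed over 5 days.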
# MC1R [1] = target: T1, MC1R (Homo sapiens, UniProt Q01726); details: cited from earlier work
# T1 sequence (Q01726 whole entry): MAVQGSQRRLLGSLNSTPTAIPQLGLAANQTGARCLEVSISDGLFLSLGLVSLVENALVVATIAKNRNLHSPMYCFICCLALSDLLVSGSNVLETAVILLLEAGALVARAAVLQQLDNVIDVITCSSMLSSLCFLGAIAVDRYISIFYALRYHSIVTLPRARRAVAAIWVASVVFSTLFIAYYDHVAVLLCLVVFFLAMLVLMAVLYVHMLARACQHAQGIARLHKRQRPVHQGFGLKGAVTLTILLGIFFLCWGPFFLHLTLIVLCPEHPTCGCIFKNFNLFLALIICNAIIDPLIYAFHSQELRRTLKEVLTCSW
# MC1R [2] = target: T1, MC1R; assay: Competitive; type: binding
# How it was run: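 Intact HEK 293T cells were transiently transfected with a human MC1R construct (calcium phosphate), harvested after 20 h and plated at 10,000–70,000 cells/well in binding buffer. Eu-NDP-MSH ([…]) plus 3-fold dilutions of test peptide (9.0×10−6M to 4.6×10−10M) were incubated for 2 h at 37°C. Read-out was time-resolved fluorescence. Tracer Kd came from saturation binding. Three independent experiments, in duplicate.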
# human MC4R = human MC4R (Homo sapiens, UniProt P32245); assay: Competitive; type: binding
# Chain of human MC4R (P32245 whole entry): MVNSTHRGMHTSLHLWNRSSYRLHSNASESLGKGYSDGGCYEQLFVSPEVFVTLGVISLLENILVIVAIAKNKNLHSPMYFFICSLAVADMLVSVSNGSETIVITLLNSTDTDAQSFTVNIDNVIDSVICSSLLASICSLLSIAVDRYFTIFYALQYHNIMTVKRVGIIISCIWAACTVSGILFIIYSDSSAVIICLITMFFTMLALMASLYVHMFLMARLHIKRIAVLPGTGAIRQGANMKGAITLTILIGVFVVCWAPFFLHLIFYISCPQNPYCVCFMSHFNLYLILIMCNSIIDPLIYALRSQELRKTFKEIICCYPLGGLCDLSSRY
# How it was run: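 Intact HEK293T cells transiently transfected (calcium phosphate) with human MC4R, harvested 20 h later, in L*R binding buffer at 10,000–70,000 cells/well. […] Washed, DELFIA enhancement, time-resolved fluorescence. Three independent experiments in duplicate.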
# [3] = system: Melan-a cells (MC1R activation); details: ref Candille et al., 2007; cited from earlier work
# MC1R [4] = target: T1, MC1R; details: read-out: MC1R Ki; ref Kiefer et al., 1998; cited from earlier work
molecule,measurement,setting,value
"Agouti-related protein (SPRRCVRLHESCLGQQVPCCDPCATCYCRFFNAFCYCRKLGTATNLCSRT; UniProt P56473 82-131, looked up) [AgRP]",effect on body weight (energy balance response),Adult male Wistar rats; ICV 0.01 nmol (submaximal dose),increased weight gain
same,effect on food intake in the first 24 hours,"Adult male Wistar rats; ICV 0.01 nmol, data not shown",no detectable effect on food intake
Asip (from UniProt P42127),Ki,MC1R [1],2.6 nM
GIINTLQKYYCRVRGGRSAVLSSLPKEEQIGKSSTRGRKCSRRKK-NH2 (disulfide 11-40) [CysT-V],Ki,MC1R [2],243 nM
same,Ki,human MC4R,206 nM
GIINTLQKYYSRVRGGRSAV-NH2 [N-term Truncate],Ki,MC1R [2],> 5000 nM
GIINTLQKYYSRVRGGRSAVLSSLPKEEQIGKSSTRGRKSSRRKK-NH2 [Cys->Ser],Ki,MC1R [2],297 nM
same,Ki,human MC4R,436 nM
canine β-defensin 103 [CBD103],effect on cAMP levels in Melan-a cells,[3],"neither CBD103 ([Candille et al., 2007]) nor HBD3 (Figure S1A) stimulate or reduce cAMP levels"
B1,Ki,MC1R [4],> 1900 nM
